Converted amounts (≈) assume the structure as drawn.
What was measured:
Liver microsome [1] = assay: Intrinsic clearance in human liver microsomes assessed per mg protein at 100 uM by LC-MS/MS analysis; type: ADME
CYP3A4 = CYP3A4 (Homo sapiens, UniProt P08684); assay: Inhibition of CYP3A4 in human microsomes preincubated at 10 uM for 5 mins before substrate addition measured after 10 mins by LC/MS/MS analysis; type: ADME
Plasma [2] = assay: Fraction unbound in human plasma at 10 uM after 5 hrs by LC-MS/MS analysis; type: ADME, cell-free
CYP1A2 = CYP1A2 (Homo sapiens, UniProt P05177); assay: Inhibition of CYP1A2 in human microsomes preincubated at 10 uM for 5 mins before substrate addition measured after 10 mins by LC/MS/MS analysis; type: ADME
Liver = assay: Half life in mouse liver microsomes at 100 uM by LC-MS/MS analysis; type: ADME
[3] = biological target: Adenosine receptor A2a (Homo sapiens) (UniProt P29274); assay: Displacement of [3H]CGS21680 from human recombinant A2A adenosine receptor expressed in HEK293 cells at 10 uM after 60 mins by liquid scintillation counting; type: cell-based
[4] = Aqueous solubility of the compound at pH 7.4 by pION Method; type: physicochemical; conditions: buffer
[5] = Half life of the compound in simulated intestinal fluid at pH 6.5; type: ADME; conditions: simulated gi fluid
Cytochrome P450 2C19 = Cytochrome P450 2C19 (Homo sapiens, UniProt P33261); assay: Inhibition of CYP2C19 in human microsomes preincubated for 5 mins before substrate addition measured after 10 mins by LC/MS/MS analysis; type: ADME
CYP2C19 = CYP2C19 (Homo sapiens, UniProt P33261); assay: Inhibition of CYP2C19 in human microsomes preincubated at 10 uM for 5 mins before substrate addition measured after 10 mins by LC/MS/MS analysis; type: ADME
Plasma [6] = assay: Fraction unbound in rat plasma at 10 uM after 5 hrs by LC-MS/MS analysis; type: ADME, cell-free
[7] = biological target: Adenosine receptor A2a (Mus musculus) (UniProt Q60613); assay: Displacement of [3H]CGS21680 from mouse A2A adenosine receptor expressed in HEK293 cells at 10 uM after 60 mins by liquid scintillation counting; type: cell-based
Cytochrome P450 2D6 = Cytochrome P450 2D6 (Homo sapiens, UniProt P10635); assay: Inhibition of CYP2D6 in human microsomes preincubated for 5 mins before substrate addition measured after 10 mins by LC/MS/MS analysis; type: ADME
Mus musculus [8] = assay: Antinociceptive activity in chronic constriction injury neutropathic pain CD-1 mouse model at 3 umol/kg, po after 3 hrs post dose relative to control; type: functional
Plasma [9] = assay: Fraction unbound in mouse plasma at 10 uM after 5 hrs by LC-MS/MS analysis; type: ADME, cell-free
CYP2C9 = CYP2C9 (Homo sapiens, UniProt P11712); assay: Inhibition of CYP2C9 in human microsomes preincubated at 10 uM for 5 mins before substrate addition measured after 10 mins by LC/MS/MS analysis; type: ADME
Liver microsome [10] = assay: Half life in human liver microsomes at 100 uM by LC-MS/MS analysis; type: ADME
[11] = biological target: T1, Adenosine receptor A1 (Homo sapiens) (UniProt P30542); assay: Displacement of [3H]R-PIA from human recombinant A1 adenosine receptor expressed in CHO cells at 10 uM after 60 mins by liquid scintillation counting; type: cell-based
T1 sequence (whole entry): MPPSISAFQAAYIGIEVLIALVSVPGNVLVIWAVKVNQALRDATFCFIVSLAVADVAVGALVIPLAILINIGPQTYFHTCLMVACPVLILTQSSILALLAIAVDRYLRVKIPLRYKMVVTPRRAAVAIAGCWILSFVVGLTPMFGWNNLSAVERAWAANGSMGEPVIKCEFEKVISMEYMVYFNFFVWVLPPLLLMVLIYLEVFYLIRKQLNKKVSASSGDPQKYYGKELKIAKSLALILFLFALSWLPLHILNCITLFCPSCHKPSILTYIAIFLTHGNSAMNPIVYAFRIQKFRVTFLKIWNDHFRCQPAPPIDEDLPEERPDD

Mus musculus [12] = assay: Antinociceptive activity in chronic constriction injury neutropathic pain CD-1 mouse model assessed as maximum protection on ipsilateral hind paw at 3 umol/kg, po after 30 mins to 5 hrs post dose relative to control; type: functional; conditions: CD-1, po
Cytochrome P450 2C9 = Cytochrome P450 2C9 (Homo sapiens, UniProt P11712); assay: Inhibition of CYP2C9 in human microsomes preincubated for 5 mins before substrate addition measured after 10 mins by LC/MS/MS analysis; type: ADME
Cytochrome P450 3A4 = Cytochrome P450 3A4 (Homo sapiens, UniProt P08684); assay: Inhibition of CYP3A4 in human microsomes preincubated for 5 mins before substrate addition measured after 10 mins by LC/MS/MS analysis; type: ADME
CYP2D6 = CYP2D6 (Homo sapiens, UniProt P10635); assay: Inhibition of CYP2D6 in human microsomes preincubated at 10 uM for 5 mins before substrate addition measured after 10 mins by LC/MS/MS analysis; type: ADME
Cytochrome P450 1A2 = biological target: T2, Cytochrome P450 1A2 (Homo sapiens, UniProt P05177); assay: Inhibition of CYP1A2 in human microsomes preincubated for 5 mins before substrate addition measured after 10 mins by LC/MS/MS analysis; type: ADME
T2 sequence (P05177 whole entry): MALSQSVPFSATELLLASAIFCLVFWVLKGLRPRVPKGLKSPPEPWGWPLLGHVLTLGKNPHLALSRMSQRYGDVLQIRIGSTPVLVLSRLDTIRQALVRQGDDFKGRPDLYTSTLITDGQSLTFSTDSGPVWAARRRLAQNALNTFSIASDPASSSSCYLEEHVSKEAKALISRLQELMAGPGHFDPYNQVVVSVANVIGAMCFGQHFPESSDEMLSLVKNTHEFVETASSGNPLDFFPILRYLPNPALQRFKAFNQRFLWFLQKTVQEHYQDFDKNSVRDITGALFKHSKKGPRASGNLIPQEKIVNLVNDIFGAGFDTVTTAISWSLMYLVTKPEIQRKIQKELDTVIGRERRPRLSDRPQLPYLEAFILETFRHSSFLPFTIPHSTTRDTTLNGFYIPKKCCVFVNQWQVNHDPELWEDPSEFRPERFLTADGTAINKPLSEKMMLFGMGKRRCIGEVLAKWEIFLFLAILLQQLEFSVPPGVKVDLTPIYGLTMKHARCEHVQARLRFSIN

Mus musculus [13] = assay: Antinociceptive activity in chronic constriction injury neutropathic pain CD-1 mouse model assessed as time for peak protection at 3 umol/kg, po; type: functional
Method in brief: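 Male CD-1 mice (25−30 g), chronic constriction injury of left sciatic nerve (Bennett model) under isoflurane. Dosed by gavage (3 μmol/kg, 0.2 mL) at peak mechano-allodynia on day 7; vehicle 10% DMSO in 0.5% methylcellulose. Paw withdrawal threshold (g) measured on the ipsilateral hind paw from 30 min to 5 h post dose. Expressed as % reversal, mean ± SEM over n animals.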

Liver microsome [14] = assay: Half life in rat liver microsomes at 100 uM by LC-MS/MS analysis; type: ADME
[15] = Half life of the compound in simulated gastric fluid at pH 1.6; type: ADME; conditions: simulated gi fluid

Adenosine receptor A2a (Homo sapiens), sequence (P29274 whole entry): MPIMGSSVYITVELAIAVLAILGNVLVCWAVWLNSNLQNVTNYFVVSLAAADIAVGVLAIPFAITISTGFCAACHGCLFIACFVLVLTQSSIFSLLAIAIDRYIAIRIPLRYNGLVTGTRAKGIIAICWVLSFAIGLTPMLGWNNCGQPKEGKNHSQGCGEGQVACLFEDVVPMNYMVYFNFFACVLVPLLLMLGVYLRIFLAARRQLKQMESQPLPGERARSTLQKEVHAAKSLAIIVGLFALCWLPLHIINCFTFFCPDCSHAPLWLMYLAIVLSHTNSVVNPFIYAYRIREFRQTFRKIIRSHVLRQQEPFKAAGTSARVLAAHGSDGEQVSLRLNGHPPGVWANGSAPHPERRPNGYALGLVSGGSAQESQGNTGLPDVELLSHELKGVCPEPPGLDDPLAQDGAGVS
CYP3A4, sequence (P08684 whole entry): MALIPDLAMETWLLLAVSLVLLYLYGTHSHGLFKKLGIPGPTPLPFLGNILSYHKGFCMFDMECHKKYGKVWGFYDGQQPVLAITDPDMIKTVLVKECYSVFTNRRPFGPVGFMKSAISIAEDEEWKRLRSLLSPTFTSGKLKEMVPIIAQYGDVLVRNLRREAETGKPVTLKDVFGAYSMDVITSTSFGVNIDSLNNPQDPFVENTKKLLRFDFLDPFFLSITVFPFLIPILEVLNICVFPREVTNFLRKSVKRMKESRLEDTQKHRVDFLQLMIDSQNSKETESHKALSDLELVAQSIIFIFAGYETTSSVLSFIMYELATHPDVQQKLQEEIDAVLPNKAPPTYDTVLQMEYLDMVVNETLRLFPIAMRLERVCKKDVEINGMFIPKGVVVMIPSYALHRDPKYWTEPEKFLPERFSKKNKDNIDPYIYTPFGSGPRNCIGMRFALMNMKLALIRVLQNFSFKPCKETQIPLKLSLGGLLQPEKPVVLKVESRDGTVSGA
Cytochrome P450 3A4, sequence (P08684 whole entry): as above
CYP2C19, sequence (P33261 whole entry): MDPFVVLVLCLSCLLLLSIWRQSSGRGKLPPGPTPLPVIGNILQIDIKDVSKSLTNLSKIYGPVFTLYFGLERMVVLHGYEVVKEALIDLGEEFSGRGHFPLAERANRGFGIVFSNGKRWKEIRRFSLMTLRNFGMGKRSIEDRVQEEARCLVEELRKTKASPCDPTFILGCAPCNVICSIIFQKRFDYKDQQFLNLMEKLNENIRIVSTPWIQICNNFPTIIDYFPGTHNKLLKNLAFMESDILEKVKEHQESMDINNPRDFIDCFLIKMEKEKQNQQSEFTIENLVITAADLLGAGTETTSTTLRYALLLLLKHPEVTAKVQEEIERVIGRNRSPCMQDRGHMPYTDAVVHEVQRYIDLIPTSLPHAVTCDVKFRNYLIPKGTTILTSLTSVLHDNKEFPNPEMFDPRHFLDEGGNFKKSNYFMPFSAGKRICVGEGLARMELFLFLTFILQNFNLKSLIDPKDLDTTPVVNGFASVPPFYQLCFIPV
Cytochrome P450 2C19, sequence (P33261 whole entry): as above
Adenosine receptor A2a (Mus musculus), sequence (Q60613 whole entry): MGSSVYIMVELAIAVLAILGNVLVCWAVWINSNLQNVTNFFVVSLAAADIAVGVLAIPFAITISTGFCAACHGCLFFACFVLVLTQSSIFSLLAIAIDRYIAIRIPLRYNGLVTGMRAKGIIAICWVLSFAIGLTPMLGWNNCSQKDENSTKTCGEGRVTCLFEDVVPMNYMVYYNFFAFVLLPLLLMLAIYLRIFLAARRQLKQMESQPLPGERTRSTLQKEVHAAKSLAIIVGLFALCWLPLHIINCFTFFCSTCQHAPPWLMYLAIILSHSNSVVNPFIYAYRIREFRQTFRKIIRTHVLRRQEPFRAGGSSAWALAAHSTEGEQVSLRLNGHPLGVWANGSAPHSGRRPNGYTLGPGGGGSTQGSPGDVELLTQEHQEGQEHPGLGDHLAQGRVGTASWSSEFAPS
CYP2C9, sequence (P11712 whole entry): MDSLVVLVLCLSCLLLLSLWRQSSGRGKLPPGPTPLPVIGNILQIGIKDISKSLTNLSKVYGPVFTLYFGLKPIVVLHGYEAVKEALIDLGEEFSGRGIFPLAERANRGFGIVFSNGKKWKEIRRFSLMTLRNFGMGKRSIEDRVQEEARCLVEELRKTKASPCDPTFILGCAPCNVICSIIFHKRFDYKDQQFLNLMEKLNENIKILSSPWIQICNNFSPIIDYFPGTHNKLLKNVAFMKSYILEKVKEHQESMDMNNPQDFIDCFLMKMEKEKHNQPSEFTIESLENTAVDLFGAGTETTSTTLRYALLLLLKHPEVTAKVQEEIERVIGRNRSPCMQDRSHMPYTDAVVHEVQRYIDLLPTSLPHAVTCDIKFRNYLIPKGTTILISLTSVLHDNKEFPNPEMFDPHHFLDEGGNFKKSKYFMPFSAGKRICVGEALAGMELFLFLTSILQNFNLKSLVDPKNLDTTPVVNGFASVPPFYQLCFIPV
Cytochrome P450 2C9, sequence (P11712 whole entry): as above
Cytochrome P450 2D6, sequence (P10635 whole entry): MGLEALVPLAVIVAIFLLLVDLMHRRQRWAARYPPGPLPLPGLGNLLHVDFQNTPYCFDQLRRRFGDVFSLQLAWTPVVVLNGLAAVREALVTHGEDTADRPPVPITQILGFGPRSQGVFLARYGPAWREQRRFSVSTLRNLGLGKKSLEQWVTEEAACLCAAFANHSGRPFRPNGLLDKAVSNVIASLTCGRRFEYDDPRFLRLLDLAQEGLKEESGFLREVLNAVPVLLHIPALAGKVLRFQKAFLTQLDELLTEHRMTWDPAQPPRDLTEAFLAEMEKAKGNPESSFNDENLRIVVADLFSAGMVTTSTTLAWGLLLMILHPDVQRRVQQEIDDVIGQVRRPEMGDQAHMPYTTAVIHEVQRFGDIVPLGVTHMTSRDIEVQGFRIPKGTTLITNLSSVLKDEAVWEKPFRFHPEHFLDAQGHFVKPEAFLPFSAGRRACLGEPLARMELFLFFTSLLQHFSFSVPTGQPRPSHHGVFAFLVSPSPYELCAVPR
CYP2D6, sequence (P10635 whole entry): as above

CLH (Liver microsome [1]): 3.38 µL/min
inhibition at 10 min, 10 µM (CYP3A4): 3.1%
Fu (Plasma [2]): 2.67%
inhibition at 10 min, 10 µM (CYP1A2): 15%
t1/2 (Liver): 1.6 h
inhibition [3]: 19%
solubility [4]: 15.6 µg/mL (≈ 31 µM)
t1/2 [5]: > 8 h
IC50 (Cytochrome P450 2C19): > 7 µM
inhibition at 10 min, 10 µM (CYP2C19): 34%
Fu (Plasma [6]): 4.04%
inhibition [7]: 10%
IC50 (Cytochrome P450 2D6): 7.4 µM
Fu (Plasma [9]): 2.75%
inhibition at 10 min, 10 µM (CYP2C9): 24.2%
t1/2 (Liver microsome [10]): 3.42 h
inhibition [11]: 18%
IC50 (Cytochrome P450 2C9): > 7 µM
IC50 (Cytochrome P450 3A4): > 7 µM
inhibition at 10 min, 10 µM (CYP2D6): 57.5%
IC50 (Cytochrome P450 1A2): > 7 µM
t1/2 (Liver microsome [14]): 1.52 h
t1/2 [15]: > 8 h
Compound: CNC(=O)[C@@]12C[C@@H]1[C@@H](n1cnc3c(NC)nc(C#Cc4ccc(Br)s4)nc31)[C@H](O)[C@@H]2O
Activity (Mus musculus [8]): 48.7%
Emax at 3 µmol/kg (Mus musculus [12]): 100%
Time (Mus musculus [13]): 1 h
